Reference: the RNAGym collection of RNA variant scans (doi:10.1126/science.aae0568)
This sample holds only a part of the variants without activity.

B1: tRNA (parent)
chain: GUUCCGUUGGCGUAAUGGUAACGCGUCUCCCUCCUAAGGAGAAGACUGCGGGUUCGAGUCCCGUACGGAACG

Variants of: B1
Experiment: yeast fitness relative to wild type (ratio to wild type); higher = fitter; tRNA-Arg(CCU), competitive growth, 37 C, YPD
Method in brief: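 Amplicons of the tRNA-Arg(CCU) gene were sequenced, 100-nucleotide paired-end, from the start population and from each end population of a pooled yeast competition. The competition, in six parallel replicates, lasted 24 hours in YPD at 37°C. Fitness relative to wild type was calculated from changes in genotype frequencies. Genotypes had to have ≥ 100 starting reads, and estimates < 0.5 were set to 0.5.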

Compared with A43G C55G, A43U C46A A65C A70U is lower in yeast fitness: 0.684 for the first, ≤ 0.5 for the second.

First: A43C C55U G67C
Second: G44C A57C
The yeast fitness of the first is lower: 0.556 for the first, 0.568 for the second.

Going from G44C A57G to A43U G56A, the yeast fitness rises from 0.895 to 0.96.

Compared with G44C U64G, G44C U64C is higher in yeast fitness: 0.653 for the first, 0.858 for the second.

First: A43C G63A A65C
Second: G44C U59C
The yeast fitness of the first is lower: 0.701 for the first, 0.791 for the second.

Going from G44C U59A to A43G G51A, the yeast fitness rises from 0.581 to 0.853.

Going from A43G C49U A69C to A43U C60G U64A, the yeast fitness rises from 0.6 to 0.679.

Going from G44C U47C to A43G G52C, the yeast fitness falls from 0.822 to 0.643.

Going from A43G G51A G58A to G44C C62G, the yeast fitness rises from 0.58 to 0.644.

First: G44C C62A
Second: A43C G48A A70C
The yeast fitness of the first is lower: 0.738 for the first, 1.13 for the second.

Going from A45C C55U G56A to G44A C55A, the yeast fitness rises from 0.539 to 0.658.

First: G44A C55U
Second: G44A C46A G52A C66U
The yeast fitness of the first is higher: 0.776 for the first, 0.62 for the second.

Going from G44A A45C C49G to A43G G67A, the yeast fitness falls from 0.983 to 0.864.

First: A43G G67U
Second: G44A A65G
The yeast fitness of the first is lower: 0.85 for the first, 1 for the second.

Compared with G44C A70G, A45C C46U G67C is lower in yeast fitness: 0.954 for the first, 0.584 for the second.

Going from A43U C55A G68C A69U to A45C G50A C62U A69U, the yeast fitness rises from ≤ 0.5 to 0.561.

Going from G44A A69C to A43C U47C, the yeast fitness rises from 0.988 to 1.07.

Compared with G44C C46A, A43U C60A C62U is lower in yeast fitness: 1.01 for the first, 0.65 for the second.

First: A43G G44C C66U
Second: G44A C46U
The yeast fitness of the first is lower: 0.57 for the first, 0.981 for the second.

Going from A43G G51C A69U to A45C G48A C55A, the yeast fitness rises from ≤ 0.5 to 0.544.

Compared with G44A G52A, G44A G52C is lower in yeast fitness: 0.827 for the first, 0.504 for the second.

Going from G44C G52A U59C U64G to A43U A57G, the yeast fitness rises from 0.553 to 1.01.

Compared with A43U A57U, A45C G50A G63C is lower in yeast fitness: 0.761 for the first, 0.578 for the second.

Compared with G44A C55G G63C, A45C C46G is higher in yeast fitness: ≤ 0.5 for the first, 1.01 for the second.

Compared with A45C C46A, A43C G63C G67A is lower in yeast fitness: 0.991 for the first, ≤ 0.5 for the second.

Compared with A45C A57G A70C, A43G A45U C46U A70U is lower in yeast fitness: 0.764 for the first, ≤ 0.5 for the second.

Compared with A43G, A43U is lower in yeast fitness: 0.991 for the first, 0.988 for the second.

Going from A43U G58U to G44C A45G A70G, the yeast fitness rises from 0.694 to 0.695.

Compared with G44A U54A A70U, A43U A69C is higher in yeast fitness: 0.549 for the first, 0.986 for the second.

Compared with A43U A69G, A43C C49U C66U is lower in yeast fitness: 0.886 for the first, 0.718 for the second.

Going from G44C C46A G56C to A43U G48C C60G, the yeast fitness falls from 0.543 to ≤ 0.5.

First: G44A U47G C49G U54G
Second: A43U C62U A70C
The yeast fitness of the first is lower: ≤ 0.5 for the first, 0.637 for the second.

Going from A45C A69G to A45C A69C, the yeast fitness falls from 1.06 to 0.744.

Going from A43G G50A G51A C62U to A43U U59A C61A, the yeast fitness rises from ≤ 0.5 to 0.629.

A43U C61G C62U G68A A69C and G44C G50C G52A U54G C61G cannot be ordered by yeast fitness: ≤ 0.5 for the first, ≤ 0.5 for the second.

Compared with A45C G50C G51C C55U G67C, A43G G63A A69U is higher in yeast fitness: ≤ 0.5 for the first, 0.812 for the second.

First: A45C A57G
Second: A43U U54A A57C
The yeast fitness of the first is higher: 0.858 for the first, 0.533 for the second.

Going from A43C C49U C55G to A43U U47C, the yeast fitness rises from 0.519 to 0.899.

Compared with A43G A45C C49G, A43C G68A is higher in yeast fitness: 0.532 for the first, 0.922 for the second.

Going from A43U G50A G68A to A43U C60G C62U, the yeast fitness rises from ≤ 0.5 to 0.839.

A43U C60G C62G and A43G G51A C61U C62G cannot be ordered by yeast fitness: ≤ 0.5 for the first, ≤ 0.5 for the second.

Going from A43G U64G C66U to G44A A45U C62G, the yeast fitness falls from 0.544 to ≤ 0.5.

Compared with A43C C49U C62G, G44A C46U G58C is higher in yeast fitness: 0.561 for the first, 1.08 for the second.

Compared with A43G C60U C62U, A45C A57C G68C is lower in yeast fitness: 0.536 for the first, 0.517 for the second.

Going from G44C G50A G67C to A43U A65C G68U, the yeast fitness falls from 0.604 to 0.527.

Going from G44A C60G U64C to A43U U53A A69C, the yeast fitness rises from ≤ 0.5 to 0.614.

Going from G44A G67C to G44A G67A, the yeast fitness rises from 0.71 to 0.887.

First: A43C G58C
Second: A43U C46U C49U
The yeast fitness of the first is higher: 1.03 for the first, 0.731 for the second.

Going from A45C C49A A65U to A43U U59G, the yeast fitness rises from ≤ 0.5 to 0.81.

A43U A45C G67C and A43G G48A G50A G51A C62U cannot be ordered by yeast fitness: ≤ 0.5 for the first, ≤ 0.5 for the second.

Compared with A45C C55U A69U, A43G A45U A69U is higher in yeast fitness: 0.753 for the first, 0.771 for the second.

Going from G44A C62G to G44A C62U, the yeast fitness rises from 0.668 to 0.874.

Going from A43U C62U G63A to A45C C55G C61U, the yeast fitness falls from 0.823 to ≤ 0.5.

G44C C46G A57C and A45C C46U C55U C62U cannot be ordered by yeast fitness: ≤ 0.5 for the first, ≤ 0.5 for the second.

Going from A45C C55A to A43C C66G, the yeast fitness rises from 0.562 to 0.603.

First: A43C C66A
Second: A43U A69C A70C
The yeast fitness of the first is higher: 0.699 for the first, 0.601 for the second.

First: A43U U64G
Second: A45C C49G
The yeast fitness of the first is lower: 0.7 for the first, 0.721 for the second.

Compared with A45C C49U, A45C C49A is lower in yeast fitness: 0.978 for the first, 0.603 for the second.

Compared with A43G G51A C55G C60U, G44A G56C A57U is higher in yeast fitness: ≤ 0.5 for the first, 0.596 for the second.

A43U C46G A57G U64A A70G and G44C C62U G63A cannot be ordered by yeast fitness: ≤ 0.5 for the first, ≤ 0.5 for the second.

Compared with G44C G48A G51A, A43C C46A G48C is lower in yeast fitness: 0.985 for the first, 0.851 for the second.

Compared with G44U A45U G63C, A43U U47G U53G is higher in yeast fitness: ≤ 0.5 for the first, 0.519 for the second.

A43G G63C G68A and A43G C49U A57C A65U cannot be ordered by yeast fitness: ≤ 0.5 for the first, ≤ 0.5 for the second.

Going from A43U C61G C62A to A43G C46U C60G G68U, the yeast fitness falls from 0.581 to 0.567.

Going from A43G G52A A69U A70C to A43G A57U G58A, the yeast fitness rises from ≤ 0.5 to 0.531.

First: A43U C55A C66U
Second: G44C C55G
The yeast fitness of the first is higher: 0.6 for the first, 0.596 for the second.

Compared with G44C C55A, G44U C55G is lower in yeast fitness: 0.548 for the first, ≤ 0.5 for the second.

Going from A45C C49U A70C to A43G U64C, the yeast fitness rises from 0.813 to 0.923.

Going from A43G U64A to A45C G50A C60G A65G, the yeast fitness falls from 0.77 to ≤ 0.5.

Compared with G44C C55G A65G, A43U G52A A69U is lower in yeast fitness: 0.555 for the first, ≤ 0.5 for the second.

First: A43C G50C
Second: A43C G50A
The yeast fitness of the first is lower: 0.593 for the first, 0.803 for the second.

Compared with A43G C60U C62U G67A A70C, A43C U47A G58C U64C is lower in yeast fitness: 0.576 for the first, ≤ 0.5 for the second.

First: A45C G51A
Second: G44A G67A A70G
The yeast fitness of the first is higher: 0.919 for the first, 0.688 for the second.

Compared with A43U A45U A57C C66U, A45C C61G is higher in yeast fitness: ≤ 0.5 for the first, 0.591 for the second.

Going from A43G A45C to A43G A45G, the yeast fitness falls from 0.901 to 0.745.

Compared with A43G A45U, A43G A45U G48A is lower in yeast fitness: 1.01 for the first, 0.658 for the second.

Compared with A43G G48C C66G, A43U C46A G48C is higher in yeast fitness: ≤ 0.5 for the first, 0.631 for the second.

First: G44A U54C C61U A69C
Second: A45C A65G
The yeast fitness of the first is lower: 0.627 for the first, 0.993 for the second.

First: A45C A65U
Second: A43G C49A
The yeast fitness of the first is higher: 0.833 for the first, 0.574 for the second.

Going from A43G C49G to G44A U59C, the yeast fitness rises from 0.732 to 0.799.

Compared with G44A U59A, G44A U64C is higher in yeast fitness: 0.601 for the first, 0.935 for the second.

Going from G44A G68C to G44A G68U, the yeast fitness falls from 0.764 to 0.696.

G44A G58U A69C and G44U A45C G50C cannot be ordered by yeast fitness: ≤ 0.5 for the first, ≤ 0.5 for the second.

G44A G52A C61A gave a yeast fitness of 0.565.
